The species entered for assay [1] is Canis lupus familiaris. The assay can be described thus: Percent inhibition of free fatty acid liberation at 100 uM was determined in Canine myocardial lipase assay. A digest of the protocol: (§1)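 Lipases were extracted from washed canine heart membranes with buffer, heparin and a little Triton X-100. The reaction ran in an oil-water emulsion of triolein with [3H]triolein tracer, 50 mM Tris pH 6.8 and 0.5% BSA. Compound was at 100 µM (3.0% DMSO final), tested in duplicate. Released [3H]oleic acid was extracted into hexane, separated from triolein and scintillation counted.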

The species named for assay [2] is Rattus norvegicus. The assay can be described thus: Percent inhibition of adipocyte lipolysis in rat adipocyte assay was determined at 30 uM concentration. The class given is functional. In short, it runs like this: (§2)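 Abdominal fat pads from male rats (200–250 g) were collagenase-digested for 1 h at 37 °C in Krebs-bicarbonate buffer gassed with 95:5 O2/CO2, then washed twice. Cells were stimulated with epinephrine (3 µM) plus methylisobutylxanthine (10 µM). Compound was added from DMSO or water stock and incubated 1 h at 37 °C. The run was stopped on ice, and glycerol in the aqueous phase was measured by glycerol dehydrogenase (NAD→NADH).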

The species named for assay [3] is Canis lupus familiaris. The assay can be described thus: Percentage inhibition of free fatty acid liberation at 100 uM determined in canine myocardial lipase assay. The class given is functional. A digest of the protocol:
as §1

Assay [4] is filed under the species Rattus norvegicus. The assay can be described thus: Concentration required for inhibition of adipocyte lipolysis in rat adipocyte assay was determined at 3 uM concentration. The class given is functional. A digest of the protocol: (§3)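 Abdominal fat pads from male rats (200–250 g) in Krebs-bicarbonate buffer gassed 95:5 O2/CO2, collagenase-digested 1 h at 37 °C, washed twice. Lipolysis stimulated with epinephrine (3 µM) plus methylisobutylxanthine (10 µM); compounds added from 20 mM DMSO or water stock (final DMSO 1%). Incubated 1 h at 37 °C under O2/CO2, stopped on ice. Medium glycerol measured by glycerol dehydrogenase (NAD to NADH).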

The species entered for assay [5] is Rattus norvegicus. As to the kind of experiment: Percent inhibition of adipocyte lipolysis in rat adipocyte assay was determined at 200 uM concentration. The class given is functional. A digest of the protocol: (§4)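 Rat adipocytes were prepared by collagenase digestion of abdominal fat pads from male rats (200–250 g) in gassed Krebs-bicarbonate buffer. Lipolysis was driven by 3 µM epinephrine plus 10 µM methylisobutylxanthine. Compound was added from a 20 mM DMSO or water stock to a final 200 µM (1% DMSO), then incubated 1 h at 37 °C under 95:5 O2/CO2. Released glycerol was quantified with glycerol dehydrogenase.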

For assay [6], the species on record is Rattus norvegicus. As to the kind of experiment: Percent inhibition of adipocyte lipolysis in rat adipocyte assay was determined at 3 uM concentration. It counts as functional. In short, it runs like this: as §3
The species entered for assay [7] is Rattus norvegicus. The assay can be described thus: Concentration required for inhibition of adipocyte lipolysis in rat adipocyte assay was determined. It counts as functional. A digest of the protocol:
as §2

Assay [8] is filed under the species Rattus norvegicus. As to the kind of experiment: Percent inhibition of adipocyte lipolysis in rat adipocyte assay was determined at 100 uM concentration. It counts as functional. A digest of the protocol:
as §3

The nature of assay [9]: (§5) Concentration required for inhibition of free fatty acid liberation in Canine myocardial lipase assay. The class given is tissue-based, Canis lupus familiaris, Myocardium.
Assay [10] can be described thus: as §5. It counts as functional, tissue-based, Canis lupus familiaris, Myocardium.
The species entered for assay [11] is Rattus norvegicus. As to the kind of experiment: Percent inhibition of adipocyte lipolysis in rat adipocyte assay was determined at 100 uM. It counts as functional. A digest of the protocol: as §2
The species named for assay [12] is Rattus norvegicus. The assay can be described thus: Percent inhibition of adipocyte lipolysis in rat adiposite assay was determined at 3 uM concentration. The class given is functional. In short, it runs like this: as §3
For assay [13], the species on record is Rattus norvegicus. The assay can be described thus: Percent inhibition of adipocyte lipolysis in rat adipocyte assay was determined at 3 uM. It counts as functional. In short, it runs like this:
as §3

For assay [14], the species on record is Rattus norvegicus. As to the kind of experiment: Inhibitory concentration (IC50) of adipocyte lipolysis in rat adipocyte assay was determined.
Assay [15] is filed under the species Rattus norvegicus. As to the kind of experiment: Concentration required for inhibition of adipocyte lipolysis in rat adipocyte assay was determined at 200 uM concentration. It counts as functional. In short, it runs like this:
as §4

With `COc1ccc(OC(=O)Nc2cccc3cccnc23)cc1`, the inhibition in [1] is 75%. The inhibition at 30 µM in assay [2] was 3%. As to `Cc1ccccc1NC(=O)Oc1cccc2cccnc12`, the inhibition in assay [3] worked out at 7%. The same compound returned an inhibition at 3 µM in [4] of 40%. Consider `COc1cccc(NC(=O)Oc2ccc3cccnc3c2)c1`, for which the inhibition in [1] was 52%. This compound also gave an inhibition at 200 µM in assay [5] of 25%.

On to `O=C(Nc1ccccc1)Oc1cccc2cccnc12`, for which, in assay [3], the inhibition came to 69%. In addition, in assay [6], the inhibition at 3 µM was 28%. Consider `O=C(Nc1ccccc1Cl)Oc1ccc2cccnc2c1`, for which the inhibition in assay [3] came to 6%.

As to `COc1ccc(NC(=O)Oc2cccc3ccc(C)nc23)cc1`, in assay [3], the inhibition stood at 68%. Moreover, in [7], the 50% inhibitory concentration (IC50) amounted to 0.2 µM. As to `COc1ccc(CCNC(=O)Oc2cccc3cccnc23)cc1`, the inhibition in assay [3] came to 70%. For the same compound, in assay [8], 100 µM produced 98% inhibition. In the case of `Cc1ccc2cccc(OC(=O)Nc3ccc(Br)cc3)c2n1`, the inhibition in [3] came to 68%. In assay [6], this compound showed an inhibition at 3 µM of 5%. For the compound `COc1ccccc1NC(=O)Oc1ccc2ncccc2c1`, the IC50 is 42 µM in [9] and 30 µM in assay [7]. Consider `COc1ccc(NC(=O)Oc2cccc3ncccc23)cc1`, for which, in [1], the inhibition was 63%. In assay [2], this compound yielded an inhibition at 30 µM of 1%. For `COc1ccc(CNC(=O)Oc2cccc3cccnc23)cc1`, the inhibition in assay [3] was determined as 72%. The compound also returned a concentration for half-maximal inhibition (IC50) in [7] of 5.8 µM. Regarding `COc1ccccc1NC(=O)Oc1ccc2cccnc2c1`, the IC50 was 48 µM in [9] and 80 µM in assay [7].

In the case of `O=C(NCCCCCCNC(=O)ON=C1CCCCC1)ON=C1CCCCC1`, the IC50 was determined as 4 µM in assay [10] and 1 µM in [7]. Consider `COc1ccc(NC(=O)COc2cccc3cccnc23)cc1`, for which the inhibition in [1] came out at 7%. Also, in [11], the inhibition at 100 µM worked out at 26%.

`O=C(Nc1ccccc1C(F)(F)F)Oc1ccc2cccnc2c1`: the inhibition in [3] stood at 12%. With `Cc1cnc(C(=O)O)c[n+]1[O-]` [ACIPIMOX], the IC50 in assay [10] turned out to be 39 µM.

Regarding `O=C(Nc1ccccc1)Oc1c(Cl)cc(Cl)c2cccnc12`, the IC50 in assay [10] came to 56 µM. Further, the inhibition at 200 µM in [5] is 28%. Take `C[C@@H](NC(=O)Oc1cccc2cccnc12)c1ccccc1`: the inhibition in assay [3] came to 76%. Moreover, in assay [7], the midpoint of inhibition, the IC50, lay at 35 µM. Consider `O=C(Nc1ccc(Br)cc1)Oc1cccc2cccnc12`, for which, in assay [10], the IC50 was 80 µM. The inhibition at 3 µM in assay [6] worked out at 5%. For the compound `COc1cccc(NC(=O)Oc2cccc3cccnc23)c1`, the IC50 in assay [10] was found to be 18 µM; in assay [7], 7 µM. Taken in the same sequence, the figures for `COc1ccc(NC(=O)Oc2cccc3ocnc23)cc1` were 7 µM and 2.4 µM. As for `COc1ccc(C(=O)Oc2cccc3cccnc23)cc1`, in assay [3], the inhibition turned out to be 13%. This compound yielded an inhibition at 200 µM in assay [5] of 49%. Regarding `COc1ccc(NC(=O)Oc2cccc3cccnc23)c(OC)c1`, the inhibition in assay [3] was determined as 65%. In assay [4], this compound returned an IC50 of 0.2 µM. In the case of `COc1ccccc1OC(=O)Nc1cccc2cccnc12`, the IC50 in assay [9] stood at 20 µM; in assay [7] it was 30 µM. On to `Cc1ccc2cccc(OC(=O)Nc3ccccc3)c2n1`, for which the inhibition in assay [3] came out at 68%. The inhibition at 3 µM in [6] came out at 29%.

On to `CCOC(=O)c1ccc(NC(=O)Oc2cccc3cccnc23)cc1`, for which the IC50 in [9] stood at 200 µM. This compound also had an inhibition at 200 µM in [5] of 44%. On to `COc1ccccc1NC(=O)Nc1cccc2cccnc12`, for which the IC50 in assay [9] was 73 µM. This compound had an inhibition at 200 µM in assay [5] of 4%.

Turning to `Cc1ccc(NC(=O)Oc2cccc3cccnc23)cc1`, the inhibition in assay [3] was determined as 63%. The compound also had an Inhibition in assay [12] of 76%. Regarding `COc1ccc(NC(=O)Oc2ccc3ncccc3c2)cc1`, the inhibition in assay [1] is 64%. In assay [2], this compound gave an inhibition at 30 µM of 8%. Take `O=C(Nc1cccc(Cl)c1)Oc1cccc2cccnc12`: the inhibition in assay [3] amounted to 41%. 3 µM produced 5% inhibition in assay [13]. On to `COc1ccc(NC(=O)Oc2cccc3cccnc23)cc1`, for which the IC50 in [10] worked out at 17 µM; in assay [14], 0.1 µM. Regarding `COc1ccccc1NC(=O)Oc1cccc2ncccc12`, the IC50 in assay [10] turned out to be 48 µM. In assay [5], this compound yielded an inhibition at 200 µM of 31%. Consider `O=C(Nc1ccc(Cl)cc1)Oc1cccc2cccnc12`, for which the inhibition in assay [3] amounted to 58%. For the same compound, testing at 3 µM in [6] gave an inhibition of 52%. Take `O=C(Nc1cccc(C(F)(F)F)c1)Oc1cccc2cccnc12`: the inhibition in [3] worked out at 56%. The inhibition at 3 µM in [4] is 7%.

As to `CC(NC(=O)Oc1cccc2cccnc12)c1ccccc1` (centres undefined), in assay [1], the inhibition stood at 74%. In [7], this compound registered an IC50 of 35 µM. `COc1ccc(NC(=O)Oc2ccc3cccnc3c2)cc1`: the inhibition in assay [3] was found to be 60%. In [2], this compound came in with an inhibition at 30 µM of 0%. For `COc1ccc(NC(=O)Oc2ccc(S(=O)(=O)O)c3cccnc23)cc1`, in assay [3], the inhibition came to 83%. The compound also showed an inhibition at 200 µM in assay [5] of 14%. Regarding `COc1ccccc1NC(=O)Oc1cccc2cccnc12`, the IC50 in assay [9] came to 40 µM; in assay [7], 7 µM. In the case of `Cc1ccccc1NC(=O)Oc1ccc2cccnc2c1`, in [3], the inhibition stood at 45%. Also, the inhibition at 200 µM in [15] turned out to be 20%. Regarding `COc1ccc(OC)c(NC(=O)Oc2cccc3cccnc23)c1`, the IC50 in assay [10] was determined as 48 µM; in assay [7] it was 10 µM. As to `Cc1cccc(NC(=O)Oc2cccc3cccnc23)c1`, the inhibition in assay [3] is 64%. Also, in assay [12], the Inhibition turned out to be 84%. Consider `COc1ccc(CCNC(=O)Oc2ccc3cccnc3c2)cc1`, for which the inhibition in assay [3] was determined as 97%. In [8], this compound showed an inhibition at 100 µM of 84%.

Consider `CCOC(=O)c1ccc(NC(=O)Oc2ccc3cccnc3c2)cc1`, for which the inhibition in [1] is 46%. The compound also displayed an inhibition at 200 µM in [5] of 18%. Turning to `O=C(Nc1ccccc1Cl)Oc1cccc2cccnc12`, the inhibition in [3] came to 1%. As for `O=C(O)c1cccnc1` [NIACIN], the IC50 in [9] stood at 13 µM.

For the compound `COc1ccc(CC(=O)Oc2cccc3cccnc23)cc1`, the inhibition in assay [3] turned out to be 0%. The compound further gave an inhibition at 100 µM in assay [8] of 74%. With `O=C(Nc1ccccc1)Oc1ccc(Cl)c2cccnc12`, the inhibition in assay [3] turned out to be 69%. For the same compound, 3 µM produced 4% inhibition in assay [6].

These data come from ChEMBL document CHEMBL1123595, “Synthesis and antilipolytic activities of quinolyl carbanilates and related analogues” (J Med Chem, 1987).
